Calls of active or inactive are those of the source. The rule behind the calls is not given here.
Key:
[1] = test system: SK-BR-3; assay: Antiproliferative activity against human SKBR3 cells; type: functional, cell-based
Summary of the method: (§1)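 Cell growth inhibition with values in µM, reported as mean ± standard deviation from at least two separate experiments, each run in triplicate.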

[2] = test system: MCF7; assay: Antiproliferative activity against human MCF7 cells; type: functional, cell-based; summary of the method: as §1
[3] = target: SKBr3 (Homo sapiens); assay: Antiproliferative activity against human SKBr3 cells
[4] = test system: MCF7; assay: Effect on Hsp90 level in human MCF7 cells after 24 hrs by Western blot analysis; type: functional, cell-based
[5] = target: T1, Heat shock protein HSP90 (Homo sapiens, UniProt P07900+P08238); assay: Inhibition of Hsp90 in human MCF7 cells assessed as Raf degradation after 24 hrs by Western blot analysis; type: cell-based
Summary of the method: (§2)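 MCF-7 cells treated across a range of concentrations (in µM). Cell lysates were analysed by western blot for the Hsp90-dependent client proteins Her2, Raf and Akt. Geldanamycin (500 nM) served as positive control and DMSO as negative control.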

[6] = target: T1, Heat shock protein HSP90; assay: Inhibition of Hsp90 in human MCF7 cells assessed as Her2 degradation after 24 hrs by Western blot analysis; type: cell-based; summary of the method: as §2
[7] = target: T1, Heat shock protein HSP90; assay: Inhibition of Hsp90 in human MCF7 cells assessed as Akt degradation after 24 hrs by Western blot analysis; type: cell-based; summary of the method: as §2
[8] = target: T1, Heat shock protein HSP90; assay: Inhibition of Hsp90 (unknown origin); type: protein assay

SMILES	IC50 [1]	IC50 [2]	IC50 [3]	other results
COc1cccc(-c2cc(C(=O)Nc3cc4ccc(OC5CCN(C)CC5)c(C)c4oc3=O)ccc2OC(C)=O)c1	920 nM	910 nM		
CC(C)=CCc1cc(C(=O)Nc2cc3ccc(OC4CCN(C)CC4)c(C)c3oc2=O)ccc1OCCN(C)C	330 nM	720 nM		
COc1ccc(C(=O)Nc2cc3ccc(O[C@@H]4OC(C)(C)[C@H](OC)[C@@H](O)[C@H]4O)c(C)c3oc2=O)cc1-c1cccc(O)c1			2900 nM	
CC(=O)Oc1ccc(C(=O)Nc2cc3ccc(OC4CCN(C)CC4)c(C)c3oc2=O)cc1Cl	3500 nM	1610 nM		
Cc1c(OC2CCN(C)CC2)ccc2cc(NC(=O)Nc3ccc(Cl)cc3)c(=O)oc12			170 nM	
CC(=O)Oc1ccc(C(=O)Nc2cc3ccc(OC4CCN(C)CC4)c(C)c3oc2=O)cc1	1670 nM	1620 nM		
COc1ccc(C(=O)Nc2cc3ccc(OC4CCN(C)CC4)c(C)c3oc2=O)cc1-c1cccc(OC(C)=O)c1	290 nM	360 nM		
COc1cccc(-c2cc(C(=O)Nc3cc4ccc(OC5CCN(C)CC5)c(C)c4oc3=O)ccc2OC)c1			1340 nM	
Cc1c(OC2CCN(C)CC2)ccc2cc(NC(=O)c3ccc(O)c(CCC(C)C)c3)c(=O)oc12	600 nM	1250 nM		
Cc1c(OC2CCN(C)CC2)ccc2cc(NC(=O)c3ccccc3)c(=O)oc12	11500 nM	11700 nM		
Cc1c(OCCC2CCCCN2)ccc2cc(NC(=O)Nc3ccc(Cl)cc3)c(=O)oc12 (centres undefined)			210 nM	
Cc1c(OC2CCN(C)CC2)ccc2cc(NC(=O)c3ccc(O)cc3)c(=O)oc12	840 nM	1430 nM		
Cc1ccc(NC(=O)Nc2cc3ccc(OC4CCN(C)CC4)c(C)c3oc2=O)cc1			270 nM	
CC(C)=CCc1cc(C(=O)Nc2cc3ccc(OC4CCN(C)CC4)c(C)c3oc2=O)ccc1OC1CCN(C)CC1	210 nM	470 nM		

The next lines start with results.

IC50 [1]	IC50 [2]	IC50 [3]	SMILES	other results
1400 nM	1440 nM		CCCCOc1ccc(C(=O)Nc2cc3ccc(OC4CCN(C)CC4)c(C)c3oc2=O)cc1CC=C(C)C	
1400 nM	1120 nM		C#CCOc1ccc(C(=O)Nc2cc3ccc(OC4CCN(C)CC4)c(C)c3oc2=O)cc1CC=C(C)C	
1680 nM	2100 nM		CC(C)=CCc1cccc(C(=O)Nc2cc3ccc(OC4CCN(C)CC4)c(C)c3oc2=O)c1	
		7500 nM	COc1cccc(-c2cc(C(=O)Nc3cc4ccc(O[C@@H]5OC(C)(C)[C@H](OC)[C@@H](O)[C@H]5O)c(C)c4oc3=O)ccc2OC)c1	
		10900 nM	CO[C@@H]1[C@@H](O)[C@@H](O)[C@H](Oc2ccc3cc(NC(=O)c4ccc(O)c(CC=C(C)C)c4)c(=O)oc3c2C)OC1(C)C	
		13900 nM	COc1cccc(-c2cc(C(=O)Nc3cc4ccc(O[C@@H]5OC(C)(C)[C@H](OC)[C@@H](O)[C@H]5O)c(OC)c4oc3=O)ccc2OC)c1	
		310 nM	Cc1ccc(NC(=O)Nc2cc3ccc(OC4CCN(C)CC4)c(C)c3oc2=O)cc1C	
1410 nM	1580 nM		COc1ccc(C(=O)Nc2cc3ccc(OC4CCN(C)CC4)c(C)c3oc2=O)cc1CC=C(C)C	
860 nM	810 nM		COc1cccc(-c2cc(C(=O)Nc3cc4ccc(OC5CCN(C)CC5)c(C)c4oc3=O)ccc2O)c1	
3460 nM	5010 nM		Cc1c(OC2CCN(C)CC2)ccc2cc(NC(=O)c3ccc4c(c3)CCC(C)(C)O4)c(=O)oc12	
2300 nM	1480 nM		Cc1c(OC2CCN(C)CC2)ccc2cc(NC(=O)c3ccc(O)c(Cl)c3)c(=O)oc12	
250 nM	460 nM		CC(C)=CCc1cc(C(=O)Nc2cc3ccc(OC4CCN(C)CC4)c(C)c3oc2=O)ccc1OCCCN(C)C	Activity [4]: inactive; inhibition [5]: Dose-dependent effect; inhibition [6]: Dose-dependent effect; inhibition [7]: Dose-dependent effect
310 nM	380 nM		COc1ccc(C(=O)Nc2cc3ccc(OC4CCN(C)CC4)c(C)c3oc2=O)cc1-c1cccc(O)c1	IC50 [8]: 310 nM
2260 nM	2000 nM		C=CCc1cc(C(=O)Nc2cc3ccc(OC4CCN(C)CC4)c(C)c3oc2=O)ccc1OC(C)=O	
2430 nM	2170 nM		C=CCc1cc(C(=O)Nc2cc3ccc(OC4CCN(C)CC4)c(C)c3oc2=O)ccc1O	

Source: ChEMBL document CHEMBL2321658 (ACS Med Chem Lett, 2013)
